A short description of assay [1]: inhibitors of TNFa-induced NFkB p65 translocation, primary screen, imaging, HUVEC, MLSMR starter and 10KST1 sets (AID 438).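 Further: compound added about 3h40 before a 20 min TNFalpha stimulation.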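 On inhibition: signal is the nuclear over cytoplasmic p65 intensity ratio per well.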 As to conditions: HUVEC TNFa-induced p65 nuclear translocation; cell count: measured here: nuclei count (cytotoxicity indicator), at 2.08 µM; inhibition: at 2 µM, stronger effect = higher value, 0% TNFa-plus-vehicle, 100% no-TNFa wells.
Assay [2] can be described thus: reduction of polyQ htt aggregates in cells – imaging, exon1htt(103Q)mCFP cells, high-content imaging, primary screen (AID 483;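 active means visual image review flags a hit and inhibition of aggregation exceeds 20%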;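 further: compound exposure lasted 3 days before fixation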;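 on nuclei count: percent of the per-plate median nuclei count of sample wells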). As to conditions: exon1htt(103Q)mCFP cell line, aggregate imaging, at 2 µM; inhibition of aggregation: stronger effect = higher value; nuclei count: measured here: cell count, toxicity.
The nature of assay [3]: endothelial E-selectin expression blockers – imaging, HUVEC, immunofluorescence, MLSMR starter and 10KST1 sets, primary screen (AID 487;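 active means visually confirmed hit in the image check and inhibition above 20%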;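 on inhibition: signal is fraction of cell area covered by stained E-selectin grains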;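 on nuclei count: 100% = median nuclei count of all wells on the same plate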). As to conditions: HUVEC TNFalpha-induced E-selectin immunofluorescence imaging, at 2 µM; inhibition: stronger effect = higher value; nuclei count: measured here: cell number, toxicity.
The target in assay [4] is Voltage-gated potassium channel subunit beta-2 (Rattus norvegicus) (UniProt P62483). In words: inhibitors of rat Kvbeta2 reductase activity – biochemical, NADPH fluorescence, primary screen (AID 622;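 active means fluorescence slope higher than the sample average by over 3 SD, cut at about -0.22 in these data, passing the limit was not always enough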;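 further: slope of raw intensity against log time taken from 70 to 1610 s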). As to conditions: recombinant KvBeta, 4-cyanobenzaldehyde reduction, at 10 µM, stronger effect = higher value.
Assay [5] shares this target. The experiment in a line: enhancers of rat Kvbeta2 NADPH turnover – biochemical, NADPH fluorescence, primary screen (AID 623;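 active means NADPH fluorescence slope more negative than the mean of all samples by about 3 SD, 99.7% confidence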;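 further: fluorescence intensity change per second fitted from 20 to 320 s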). The conditions noted are these: Recombinant KvBeta, NADPH fluorescence decrease slope, 10 min; at 10 µM; stronger effect = lower value.
Assay [6] has as its target Muscarinic acetylcholine receptor M4 (Homo sapiens) (UniProt P08173). The experiment in a line: M4-linked GIRK flux change, two-sided – cell-based, HEK293 M4/GIRK, thallium flux, BTC-AM, M4 allosteric agonist project, primary screen (AID 625;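 active means fluorescence slope after compound addition differing from the mean of all tested samples at 99.7% confidence, mostly higher but some lower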;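 further: thallium influx through GIRK channels coupled to M4 in HEK293 cells with BTC-AM dye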). The conditions noted are these: at 10 µM, actives lie on both sides. The essentials:
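Material – HEK293 cells with M4 receptor and GIRK channels · Buffer or medium – pH 7.3 thallium assay buffer · Doses – one dose, 10 µM final · Timing – cells overnight at 37 °C, BTC-AM loading 1 h, reads 2 min total · Measured by – kinetic fluorescence with BTC-AM dye · Controls – carbachol and DMSO controls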

Assay [7] is described as follows: blockers of RIG-like receptor reporter activation – cell-based, Sendai virus stimulus, luciferase, 10K MLSCN set, TLR/RLR signaling modifier project, primary screen (AID 602276;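 active means inhibition at or above 50% at 10 µM; inactive means inhibition below 50%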;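 further: firefly luciferase from ISG56 promoter only with Renilla not read in this screen; 0% = Sendai virus plus DMSO and 100% = medium plus DMSO without virus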). The conditions noted are these: HEK293 RL24 IRF3 luciferase reporter, at 10 µM, stronger effect = higher value.
Assay [8] can be described thus: TLR3 IRF3 reporter activation blockers – cell-based, poly I:C stimulus, luciferase, 10K MLSCN set, primary screen (AID 602277;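 active means inhibition of the reporter signal at or above 50%; inactive means inhibition below 50%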). As to conditions: HEK293-TLR3 RL24 IRF3 luciferase reporter, at 10 µM, stronger effect = higher value.

Active and inactive are the calls of the source.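 How the source made its calls, unless noted: active means inhibition above 20% together with a positive visual image hit; inconclusive means visual image hit but inhibition not above 20%; inactive means no visual image hit.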

Sequence of Voltage-gated potassium channel subunit beta-2 (Rattus norvegicus) (P62483 whole entry, looked up): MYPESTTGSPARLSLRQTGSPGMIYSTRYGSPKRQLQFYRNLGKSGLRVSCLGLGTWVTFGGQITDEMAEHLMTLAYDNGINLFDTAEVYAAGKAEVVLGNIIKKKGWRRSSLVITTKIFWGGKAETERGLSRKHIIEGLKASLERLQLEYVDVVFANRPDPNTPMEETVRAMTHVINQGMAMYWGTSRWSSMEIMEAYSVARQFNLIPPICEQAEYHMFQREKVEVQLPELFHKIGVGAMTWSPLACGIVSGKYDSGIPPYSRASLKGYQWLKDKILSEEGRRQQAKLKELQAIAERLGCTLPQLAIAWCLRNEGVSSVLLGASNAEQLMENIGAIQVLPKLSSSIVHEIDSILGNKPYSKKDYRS
Sequence of Muscarinic acetylcholine receptor M4 (Homo sapiens) (P08173 whole entry, looked up): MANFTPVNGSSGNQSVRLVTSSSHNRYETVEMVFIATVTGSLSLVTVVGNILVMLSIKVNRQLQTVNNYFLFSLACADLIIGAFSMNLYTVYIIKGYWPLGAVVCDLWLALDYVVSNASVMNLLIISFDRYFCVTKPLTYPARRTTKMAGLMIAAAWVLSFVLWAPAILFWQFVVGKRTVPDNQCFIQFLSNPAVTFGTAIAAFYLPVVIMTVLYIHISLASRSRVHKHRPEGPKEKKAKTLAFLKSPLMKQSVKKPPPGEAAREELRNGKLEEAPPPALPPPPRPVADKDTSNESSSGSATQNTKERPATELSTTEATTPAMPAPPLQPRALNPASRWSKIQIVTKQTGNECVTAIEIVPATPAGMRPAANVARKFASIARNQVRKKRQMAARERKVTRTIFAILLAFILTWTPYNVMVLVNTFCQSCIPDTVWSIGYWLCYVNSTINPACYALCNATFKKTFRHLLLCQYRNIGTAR

Take `Nc1nnc(SCCOc2ccccc2)s1`: in assay [1], the cell count worked out at 417. The inhibition in assay [1] is -0.9% (inactive); in assay [3], -70% (inactive); in assay [7], -8.16% (inactive); in assay [8] it was -14% (inactive). For the same compound, in assay [2], the inhibition of aggregation is 2.2% (inactive). In addition, the results for the nuclei count in assay [2] and in assay [3] were 108% and 98.8%, respectively. Besides, the figures for the fluorescence slope in assay [4] and in assay [6] were -0.535 (inactive) and 0.00525 (inactive), respectively. For the same compound, the NADPH fluorescence slope in assay [5] was -1.2e-05 (inactive).

Turning to `CN(C)CC(=O)N1c2ccccc2CCc2ccc(NC(=O)c3ccc(N)cc3)cc21`, the cell count in assay [1] was determined as 555. Moreover, the inhibition in assay [1] is -15.6% (inactive); in assay [3], -115% (inactive); in assay [7], 11.3% (inactive); in assay [8] it was 26.6% (inactive). In addition, the inhibition of aggregation in assay [2] was 3.6% (inactive). Moreover, the results for the nuclei count in assay [2] and in assay [3] were 95.1% and 108%, respectively. The fluorescence slope in assay [4] was -0.571 (inactive); in assay [6] it was 0.00297 (inactive). Moreover, the NADPH fluorescence slope in assay [5] was -5.5e-05 (inactive).

With `Cc1c(/C(O)=C2/C(=O)C(=O)N(CCN3CCOCC3)C2c2cccs2)cnn1-c1ccccc1` (stereo not drawn), in assay [1], the cell count was found to be 566. For the same compound, the inhibition in assay [1] is 13.4% (inactive); in assay [3], 21.8% (inactive); in assay [7], 2.43% (inactive); in assay [8], 21.8% (inactive). Moreover, the inhibition of aggregation in assay [2] is -5% (inactive). The nuclei count in assay [2] is 103%; in assay [3], 97.7%. Besides, the fluorescence slope was -0.502 (inactive) in assay [4] and 0.00361 (inactive) in assay [6]. The NADPH fluorescence slope in assay [5] is -0.000209 (inactive).

Regarding `O=c1cc(-c2ccco2)oc2ccc(Cl)cc12`, the cell count in assay [1] was 286. In addition, the inhibition was -0.8% (inactive) in assay [1], 32.1% (inactive) in assay [3], 6.8% (inactive) in assay [7] and -71.7% (inactive) in assay [8]. Besides, the inhibition of aggregation in assay [2] was 19.7% (inactive). Further, the values for the nuclei count in assay [2] and in assay [3] were 70% and 111%, respectively. Also, the fluorescence slope in assay [4] is -0.568 (inactive); in assay [6], 0.00691 (inactive). Besides, in assay [5], the NADPH fluorescence slope is -2.4e-05 (inactive).

For `CC(=O)c1cccc(NC(=O)N2CCCC2C(=O)NCc2ccc(C)cc2)c1` (stereo not drawn), the cell count in assay [1] was determined as 537. In addition, the inhibition is -4.9% (inactive) in assay [1], -6.3% (inactive) in assay [3], 14.1% (inactive) in assay [7] and 23.1% (inactive) in assay [8]. In addition, the inhibition of aggregation in assay [2] is 6.2% (inactive). Besides, the figures for the nuclei count in assay [2] and in assay [3] were 102% and 120%, respectively. The fluorescence slope was -0.216 (inactive) in assay [4] and 0.00664 (inactive) in assay [6]. Also, the NADPH fluorescence slope in assay [5] is -5.5e-06 (inactive).

As for `O=C(CSc1ccc(Cl)cc1)OCc1nnc(-c2ccccc2)o1`, the cell count in assay [1] worked out at 503. For the same compound, the inhibition was -1.1% (inactive) in assay [1], -46.5% (inactive) in assay [3], -5.35% (inactive) in assay [7] and -4.44% (inactive) in assay [8]. Further, in assay [2], the inhibition of aggregation was 8.3% (inactive). The nuclei count in assay [2] worked out at 108%; in assay [3], 115%. Further, the results for the fluorescence slope in assay [4] and in assay [6] were -0.613 (inactive) and 0.00469 (inactive), respectively. Also, the NADPH fluorescence slope in assay [5] is 6.8e-05 (inactive).

As for `CCOC(=O)c1sc(NC(=O)CSc2nnc(-c3ccco3)n2CC)c(C(=O)OCC)c1C`, in assay [1], the cell count was 696. For the same compound, the inhibition in assay [1] was -10.9% (inactive); in assay [3], -27.8% (inactive); in assay [7], -9.39% (inactive); in assay [8] it was -38.2% (inactive). In addition, the inhibition of aggregation in assay [2] is -26.7% (inactive). Besides, the values for the nuclei count in assay [2] and in assay [3] were 104% and 92.7%, respectively. In addition, the fluorescence slope was -0.565 (inactive) in assay [4] and 0.00558 (inactive) in assay [6]. Besides, the NADPH fluorescence slope in assay [5] is -3.7e-05 (inactive).

For the compound `Cc1ccc(C2N(c3ccc(Cl)c(Cl)c3)C(=O)C3CCCN32)o1` (stereo not drawn), the cell count in assay [1] came to 495. Further, the inhibition is -1.5% (inactive) in assay [1], -11.2% (inactive) in assay [3], 16.9% (inactive) in assay [7] and 18.1% (inactive) in assay [8]. For the same compound, the inhibition of aggregation in assay [2] was 7.9% (inactive). Besides, the nuclei count in assay [2] amounted to 98.2%; in assay [3], 97%. Besides, the values for the fluorescence slope in assay [4] and in assay [6] were -0.561 (inactive) and 0.0047 (inactive), respectively. Also, the NADPH fluorescence slope in assay [5] was -2e-05 (inactive).

Regarding `c1ccc(-c2n[nH]c3ccccc23)cc1`, the cell count in assay [1] amounted to 708. Moreover, the inhibition in assay [1] is -3% (inactive); in assay [3] it was -13.1% (inactive); in assay [7] it was -14% (inactive); in assay [8], -30% (inactive). In addition, in assay [2], the inhibition of aggregation was 13.9% (inactive). For the same compound, the nuclei count was 116% in assay [2] and 106% in assay [3]. The fluorescence slope in assay [4] was -0.55 (inactive); in assay [6] it was 0.00778 (inactive). Also, the NADPH fluorescence slope in assay [5] is -5.6e-05 (inactive).

For the compound `CCOC(=O)N1CCN(S(=O)(=O)c2cc(Cl)c(OC)cc2Cl)CC1`, the cell count in assay [1] was 364. Also, the inhibition in assay [1] is -9.8% (inactive); in assay [3], -101% (inactive); in assay [7], -2.67% (inactive); in assay [8], 1.26% (inactive). The inhibition of aggregation in assay [2] was -8.2% (inactive). Besides, the nuclei count in assay [2] is 100%; in assay [3], 112%. Besides, the figures for the fluorescence slope in assay [4] and in assay [6] were -0.509 (inactive) and 0.00536 (inactive), respectively. In assay [5], the NADPH fluorescence slope was 4.3e-05 (inactive).

As for `CC(C)NC(=O)c1ccccc1NC(=O)c1ccccc1N(C)S(C)(=O)=O`, the cell count in assay [1] is 554. The inhibition in assay [1] is 25% (inactive); in assay [3], -155% (inactive); in assay [7] it was 10.6% (inactive); in assay [8] it was 13.7% (inactive). Besides, in assay [2], the inhibition of aggregation was 6.8% (inactive). Also, the figures for the nuclei count in assay [2] and in assay [3] were 104% and 101%, respectively. Moreover, the fluorescence slope in assay [4] is -0.456 (inactive); in assay [6], 0.00572 (inactive). In assay [5], the NADPH fluorescence slope was -5.7e-05 (inactive).

On to `OCc1nc2ccccc2n1CC(O)Cn1ccc2ccccc21` (stereo not drawn), for which, in assay [1], the cell count was 463. In addition, the inhibition was 2.9% (inactive) in assay [1], -71.2% (inactive) in assay [3], 1.37% (inactive) in assay [7] and -8.82% (inactive) in assay [8]. In assay [2], the inhibition of aggregation was -7.1% (inactive). In addition, the values for the nuclei count in assay [2] and in assay [3] were 98.2% and 117%, respectively. The values for the fluorescence slope in assay [4] and in assay [6] were -0.577 (inactive) and 0.00376 (inactive), respectively. For the same compound, the NADPH fluorescence slope in assay [5] is -5e-05 (inactive).

As to `COCCn1c(=O)[nH]c2cc(C(=O)NCc3cccnc3)ccc2c1=O`, the cell count in assay [1] was 744. Besides, the inhibition was 3.8% (inactive) in assay [1], 56.4% (active) in assay [3], 10.8% (inactive) in assay [7] and 13.4% (inactive) in assay [8]. Further, the inhibition of aggregation in assay [2] was 7.4% (inactive). In addition, the nuclei count in assay [2] came to 93.8%; in assay [3], 102%. The fluorescence slope was -0.302 (inactive) in assay [4] and 0.00755 (inactive) in assay [6]. Further, in assay [5], the NADPH fluorescence slope is -4.8e-05 (inactive).
